The target of test [1] is T1, Dihydrofolate reductase (Pneumocystis carinii) (UniProt P16184).
T1 sequence (whole entry): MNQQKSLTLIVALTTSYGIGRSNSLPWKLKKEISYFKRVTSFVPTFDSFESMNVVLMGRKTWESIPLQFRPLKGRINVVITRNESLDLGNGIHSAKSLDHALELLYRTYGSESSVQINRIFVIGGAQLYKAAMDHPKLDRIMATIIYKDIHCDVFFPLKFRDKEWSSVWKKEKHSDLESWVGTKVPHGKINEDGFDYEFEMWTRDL
Nature of the test: Ratio of piritrexim IC50 to compound IC50 for Pneumocystis carinii DHFR.

The nature of test [2]: Inhibition of Mycobacterium avium DHFR. In outline: (§1)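 Enzyme was added to give an OD340 change of 0.005/minute. Rat liver DHFR served as the mammalian comparator. Selectivity = rlDHFR IC50 / maDHFR IC50.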
The target of test [3] is T2, Dihydrofolate reductase (Rattus norvegicus, UniProt Q920D2).
T2 sequence (Q920D2 whole entry): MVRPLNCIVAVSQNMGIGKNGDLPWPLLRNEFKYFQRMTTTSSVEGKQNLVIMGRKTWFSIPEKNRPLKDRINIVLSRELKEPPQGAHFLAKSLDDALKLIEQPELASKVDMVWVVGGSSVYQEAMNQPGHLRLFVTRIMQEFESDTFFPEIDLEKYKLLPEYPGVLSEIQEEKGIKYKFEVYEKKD
In words: Inhibition of rat liver DHFR.

In test [4] the target is T3, Dihydrofolate reductase (Homo sapiens, UniProt P00374).
T3 sequence (P00374 whole entry): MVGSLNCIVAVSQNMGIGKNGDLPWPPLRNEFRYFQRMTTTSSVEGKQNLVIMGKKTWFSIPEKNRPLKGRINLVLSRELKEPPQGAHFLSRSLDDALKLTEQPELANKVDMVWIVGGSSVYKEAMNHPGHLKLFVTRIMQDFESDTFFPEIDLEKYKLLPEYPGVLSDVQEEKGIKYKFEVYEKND
In words: Inhibition of human recombinant DHFR.

Test [5] can be described thus: Selectivity ratio of IC50 for rat liver DHFR to IC50 for Pneumocystis carinii DHFR.
A short description of test [6]: Selectivity ratio of IC50 for rat liver DHFR to IC50 for Mycobacterium avium DHFR. In outline:
as §1

Test [7] can be described thus: Selectivity ratio of IC50 for human recombinant DHFR to IC50 for Pneumocystis jirovecii recombinant DHFR. In a few lines:
(§2)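 Enzyme was added to give an OD340 change of 0.005/min. IC50 was taken from the OD340 rate. Selectivity is the hDHFR IC50 divided by the pjDHFR IC50. Standard error of the means was 12% or less.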

In test [8] the target is T1, Dihydrofolate reductase (Pneumocystis carinii). In words: Ratio of trimethoprim IC50 to compound IC50 for Pneumocystis carinii DHFR.
The target in test [9] is T4, Dihydrofolate reductase (Pneumocystis carinii, UniProt P16184).
T4 sequence (P16184 whole entry): T1 sequence (whole entry)
In words: Inhibition of Pneumocystis carinii DHFR.

Test [10] is described as follows: Inhibition of Pneumocystis jirovecii recombinant DHFR. In a few lines: as §2

For the molecule `CN(c1cnc2nc(N)nc(N)c2c1)c1cccc2ccccc12`, the Ratio IC50 in [1] was determined as 6; in test [5], 9.9; in test [6] it was 10; in test [7] it was 2.2; in test [8], 5950. Also, the concentration for half-maximal inhibition (IC50) (in general, the point on the concentration scale where inhibition reaches its midpoint) in test [2] stood at 2 nM; in test [3], 21 nM; in [4] it was 5.6 nM; in [9], 2.1 nM; in test [10], 2.5 nM.

These data come from ChEMBL document CHEMBL2380288, “Design, synthesis, and molecular modeling of novel pyrido[2,3-d]pyrimidine analogues as antifolates; application of Buchwald-Hartwig aminations of heterocycles” (J Med Chem, 2013).
